Measured values taken from ChEMBL document CHEMBL1134258, “NAC/MEA conjugate: a new potent antioxidant which increases the GSH level in various cell lines” (Bioorg Med Chem Lett, 2001).

What was measured:
[1] = Effect on intracellular GSH content at 250 uM in human macrophage-derived monocytes (MDMs); format: functional
Outline: (§1)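 Human MDMs from healthy-donor PBMCs (Ficoll-Hypaque gradient; monocytes split from PBLs by countercurrent centrifugal elutriation; 7 days differentiation). Cultured in DMEM Glutamax with 10% heat-inactivated FCS plus penicillin/streptomycin/neomycin. Treated 24 h, then lysed; GSH measured by Griffith's method and normalised to protein (Bradford). Run in triplicate across five independent experiments (n=15).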

[2] = Percent increase in intracellular GSH level at 10 uM in 24 hr treated human macrophage-derived monocytes (MDMs); format: functional; outline: as §1
Mus musculus = test: Tested for intraperitoneal lethal dose in OF1 mice after 30 days; format: functional; conditions: ip, 720 h
Outline: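 Mice (OF1) dosed intraperitoneally and followed for 30 days. LD50 derived by Probit analysis, with the dose range set in a preliminary study.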

[3] = Percent increase in intracellular GSH level at 1000 uM in 24 hr treated human macrophage-derived monocytes (MDMs); format: functional; outline: as §1
Homo sapiens [4] = organism: Homo sapiens; test: Effective dose required to inhibit 70% of HIV-1 Ba-L-infected MDM''s at 0.001 uM; format: functional
Homo sapiens [5] = organism: Homo sapiens; test: Effective dose required to inhibit 50% of HIV-1 Ba-L-infected MDM''s at 0.01 uM; format: functional
Homo sapiens [6] = organism: Homo sapiens; test: Effective dose required to inhibit 90% of HIV-1 Ba-L-infected MDM''s at 0.001 uM; format: functional
Homo sapiens [7] = organism: Homo sapiens; test: Effective dose required to inhibit 70% of HIV-1 Ba-L-infected MDM''s at 0.01 uM; format: functional
[8] = Percent increase in intracellular GSH level at 100 uM in 24 hr treated human macrophage-derived monocytes (MDMs); format: functional; outline: as §1
[9] = Percent increase in intracellular GSH level at 250 uM in 24 hr treated human macrophage-derived monocytes (MDMs); format: functional; outline: as §1
[10] = Tested for cytotoxic concentration in human macrophage-derived monocytes (MDMs) after 12 days; format: cell-based
Outline: (§2)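 Human MDMs from donor PBMCs (elutriated monocytes, 7 days differentiation) exposed to the compound for 24 h or 12 days. Cytotoxicity read by neutral-red uptake; CC50 taken as the mean of three independent experiments, each in triplicate.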

[11] = Tested for cytotoxic concentration in human macrophage-derived monocytes (MDMs) at 24 hr treatment; format: cell-based; outline: as §2
Homo sapiens [12] = organism: Homo sapiens; test: Effective dose required to inhibit 90% of HIV-1 Ba-L-infected MDM''s at 0.01 uM; format: functional
Homo sapiens [13] = organism: Homo sapiens; test: Effective dose required to inhibit 50% of HIV-1 Ba-L-infected MDM''s at 0.001 uM; format: functional

Compound: NCCS [CYSTEAMINE]
- GSH [1]: 200%

Compound: CC(=O)N[C@@H](CS)C(=O)O.NCCS
- GSH [1]: 190%

Compound: CC(=O)N[C@@H](CS)C(=O)NCCSC(C)=O
- GSH [1]: 480%
- GSH [2]: 0%
- LD50 (Mus musculus): 700 mg/kg
- GSH [3]: 140%
- ED70 (Homo sapiens [4]): 15 µM
- ED50 (Homo sapiens [5]): 50 µM
- ED90 (Homo sapiens [6]): 75 µM
- ED70 (Homo sapiens [7]): 90 µM
- GSH [8]: 75%
- GSH [9]: 165%
- CC50 at 288 h [10]: 635 µM
- CC50 at 24 h [11]: > 5000 µM
- ED90 (Homo sapiens [12]): 190 µM
- ED50 (Homo sapiens [13]): 3 µM

Compound: CC(=O)N[C@@H](CS)C(=O)O [ACETYLCYSTEINE]
- GSH [1]: 200%
